The nature of assay [1]: OD615 S. cerevisiae growth inhibition, permissive medium, pilot counter-assay, permissive growth control for S. cerevisiae lifespan shortening project (AID 705;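 active = growth inhibition above 25% in both replicates, a cutoff set 3 SD above the mean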). As to conditions: OD615, 24 h, at 10 µM, active compounds read high. A digest of the protocol:
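System: Engineered DeaD yeast | Buffer or medium: SC raffinose/galactose permissive medium | Doses: 10 µM single dose, 0.25% DMSO | Times: 24 h exposure, 30 °C | Measured by: OD615 turbidity read | Read-out: Yeast growth inhibition indicated by reduced 24 h OD615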

Assay [2] in a line: Restrictive medium S. cerevisiae growth inhibition, OD615, pilot screen of yeast lifespan reduction project, restrictive growth control (AID 706;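 active = growth inhibition above a set limit, 3 SD over mean compound inhibition, in both replicates, cut at about 43% in these data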;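 also: modified DeaD lifespan yeast strain shifted to restrictive glucose medium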). The note with it: OD615, 48 h, at 10 µM, active compounds read high. A digest of the protocol:
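Assay system: engineered S. cerevisiae DeaD strain; Buffer or medium: CSMM-D glucose medium; Dosing: 10 µM compound, 0.25% DMSO; Times: cell pre-growth 4 h, compound exposure 48 h, 30 °C; Detection: absorbance (optical density) measured at 615 nm.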

The nature of assay [3]: viability gain of MRP-1-high H69AR cells under doxorubicin, pilot screen, MRP-1 activator project, CellTiter-Glo, duplicate (AID 807;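 active = viability increase at or above a cutoff of the median across tested compounds plus 3 SD, cut at about 8.5% in these data, passing the limit was not always enough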;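 also: compound pretreatment 18-22 h then 72 h combined with doxorubicin; 0% = doxorubicin alone and 100% = vehicle without doxorubicin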). As to conditions: H69AR viability with doxorubicin, CellTiter-Glo luminescence; at 10 µM; active compounds read high. On the technique in general: Cellular ATP, detected with luciferase, serves as a proxy for viable cell number.
Assay [4] can be described thus: growth suppression of beta-catenin knockout HCT116, pilot screen, human colon tumor cells (AID 823;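 active = cell viability at or below a set limit in both duplicate runs, the limit being the all-compound median minus 4 SD, cut at about 23% in these data, passing the limit was not always enough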;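 also: 0% = wells killed by 20 µM Hyamine and 100% = untreated DMSO cell wells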). As to conditions: CellTiter-Glo, 60 h, at 10 µM, active compounds read low.
A short description of assay [5]: growth suppression of PTEN-deleted HCT116, pilot screen, cell-based, HCT116 clonal line, CellTiter-Glo (AID 824).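 Also: 0% = 20 µM Hyamine control and 100% = vehicle cell control.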 The note with it: 60 h, at 10 µM, active compounds read low.
A short description of assay [6]: inhibitors of the yeast RAM network, pilot screen, dse1pr::URA3 reporter, 5-FOA selection (AID 869;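 active = inhibition over a set limit, the all-compound mean plus 3 SD, in both replicate runs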;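 also: 0% = DMSO wells with no growth and 100% = 10 µM 1-NA-PP1 with full growth; RAM network block rescues cells from 5-FOA so hits raise OD615 growth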). As to conditions: S. cerevisiae dse1pr::URA3 5-FOA growth, OD615, 2 d; at 10 µM; active compounds read high; strain carries analog-sensitive mutant Cbk1 kinase.
Assay [7] is described as follows: RAM signaling pathway blockade in yeast – S. cerevisiae, Pdr1DBD-CYC8 efflux-inhibited sensitized strain, primary screen (AID 1298;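 active = RAM network inhibition above 8.4% in each of two replicates, 3 SD over the compound average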;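 also: 0% = DMSO untreated cells without growth and 100% = 10 µM 1-NA-PP1 full growth; higher means more yeast growth rescued from 5-FOA killing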). As to conditions: S. cerevisiae cbk1-as DSE1-URA3 strain, 5-FOA growth OD615, 2 d; at 50 µM; active compounds read high.

Values without a mark were called inactive. Inconclusive results are not listed. Activity calls are given as the source filed them.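 The calls were made as follows, unless noted: active = viability at or below 27.92% in each of two runs, the all-compound median minus 4 SD; inconclusive = no clear call, values can overlap the other calls; inactive = the rest.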

On to `COc1ccc2oc(-c3ccccc3)c(C(=O)N3CCOCC3)c2c1`, for which the growth inhibition is 2.58% in assay [1] and -8.54% in assay [2]. The viability increase in assay [3] was -3.95%. Also, the viability (commonly a read-out of living cells in per cent, often relative to untreated cells) in assay [4] was 94.3%; in assay [5] it was 90%. Besides, the inhibition (usually the drop in the measured response relative to a control, in per cent) in assay [6] was 1.52%. Besides, in assay [7], the RAM network inhibition was 5.28%.
As for `COC(=O)CC1Oc2ccc(C)cc2NC1=O` (centres undefined), the growth inhibition in assay [1] was -4.56%; in assay [2], -1.75%. Further, the viability increase in assay [3] was 2.26%. Further, the viability in assay [4] and in assay [5] was 101% in each case. Further, the inhibition in assay [6] is 0.27%. For the same compound, the RAM network inhibition in assay [7] is 2.35%.
On to `CCNc1nc(C)c2cc(Br)c(=O)n(CC)c2n1`, for which the growth inhibition in assay [1] was -2.64%; in assay [2] it was -8.07%. Moreover, the viability increase in assay [3] was -6.29%. Moreover, the viability in assay [4] is 66.4%; in assay [5] it was 64.6%. In addition, the inhibition in assay [6] was 0.44%. Moreover, the RAM network inhibition in assay [7] is 7.93%.
In the case of `CCOC(=O)C1=C(SCC(=O)Nc2ccccc2)NC(=O)C(C#N)C12CCCCC2` (centres undefined), the figures for the growth inhibition in assay [1] and in assay [2] were -8.66% and -7.72%, respectively. For the same compound, the viability increase in assay [3] was -2.95%. In addition, the viability in assay [4] is 85.1%; in assay [5], 91.5%. Also, in assay [6], the inhibition is 1.71%. Further, in assay [7], the RAM network inhibition is 2.44%.
Consider `O=C(Nc1nnc(-c2cccs2)o1)c1cccc(C(F)(F)F)c1`, for which the values for the growth inhibition in assay [1] and in assay [2] were -14.9% and 7.83%, respectively. Also, the viability increase in assay [3] was -0.12%. Moreover, the viability is 15.5% (active) in assay [4] and 19.5% (active) in assay [5]. Besides, the inhibition in assay [6] is 1.56%. The RAM network inhibition in assay [7] is 3.02%.
As to `COCCn1c(=NC(=O)CSC(C)=O)sc2cc(OC)ccc21`, the growth inhibition in assay [1] was -27.6%; in assay [2] it was 18.1%. The viability increase in assay [3] is -6.74%. Further, the viability is 88% in assay [4] and 83.8% in assay [5]. The inhibition in assay [6] was 0.53%. Moreover, the RAM network inhibition in assay [7] is 0.96%.
Regarding `COCCCN(C(=O)Cn1ncc2c(=O)oc3ccc(C)cc3c21)C(C)c1ccncc1` (centres undefined), the growth inhibition in assay [1] was -16%; in assay [2], -27.4%. For the same compound, in assay [3], the viability increase was -1.85%. Also, the figures for the viability in assay [4] and in assay [5] were 103% and 98.3%, respectively. Further, the inhibition in assay [6] is 1.15%. In assay [7], the RAM network inhibition was 0.85%.
For `COc1ccc(C2C(C(=O)c3cccs3)=C(O)C(=O)N2c2nnc(C)s2)cc1OC` (centres undefined), the growth inhibition was -6.25% in assay [1] and 9.11% in assay [2]. In assay [3], the viability increase is 1.59%. For the same compound, the figures for the viability in assay [4] and in assay [5] were 102% and 101%, respectively. Further, the inhibition in assay [6] is 1.33%. In assay [7], the RAM network inhibition is 2.05%.
In the case of `COc1ccc(CN=CC2=C(O)CNC2=O)cc1OC`, the growth inhibition is -12% in assay [1] and -8.51% in assay [2]. Also, in assay [3], the viability increase was -0.57%. For the same compound, the viability is 99.8% in assay [4] and 103% in assay [5]. Further, in assay [6], the inhibition was 1.47%. For the same compound, in assay [7], the RAM network inhibition is 5.81%.
`COCCN1C(=O)c2oc3ccccc3c(=O)c2C1c1cccc(O)c1` (centres undefined): the growth inhibition is -7% in assay [1] and -8.97% in assay [2]. Also, the viability increase in assay [3] was -0.6%. The results for the viability in assay [4] and in assay [5] were 107% and 94.3%, respectively. Also, in assay [6], the inhibition was 1.1%. For the same compound, the RAM network inhibition in assay [7] was 2.85%.
In the case of `C=CCOn1c(=O)c(C)[n+]([O-])c2ccccc21`, the growth inhibition is -11.6% in assay [1] and -14.3% in assay [2]. In assay [3], the viability increase was -0.5%. Further, the viability in assay [4] is 105%; in assay [5], 98.2%. For the same compound, in assay [6], the inhibition is -0.085%. In assay [7], the RAM network inhibition was 5.63%.
For `COc1ccccc1N(CC(=O)Nc1ccc2c(c1)OCO2)S(=O)(=O)c1ccccc1`, the growth inhibition in assay [1] is -5.44%; in assay [2], -18.2%. In addition, in assay [3], the viability increase is -0.47%. Further, the viability in assay [4] was 73.7%; in assay [5], 84%. In addition, the inhibition in assay [6] is 0.8%. Besides, in assay [7], the RAM network inhibition is 8.21%.
On to `Cc1ccc(-c2nn3c(C)nnc3s2)cc1NC(=O)c1ccc(OC(C)C)cc1`, for which the growth inhibition in assay [1] was 12.3%; in assay [2], 56% (active). For the same compound, the viability increase in assay [3] is -4.84%. The viability in assay [4] was 79.4%; in assay [5] it was 68.4%. The inhibition in assay [6] is 0.855%. In addition, the RAM network inhibition in assay [7] was 7.25%.
`O=C(c1csc2c1CCCC2)n1cccn1`: the growth inhibition was 13.2% in assay [1] and 15.7% in assay [2]. The viability increase in assay [3] is -0.86%. Further, the values for the viability in assay [4] and in assay [5] were 98.7% and 106%, respectively. Besides, the inhibition in assay [6] is 1.69%. Further, the RAM network inhibition in assay [7] was -0.11%.
Regarding `COc1ccc(N(CC(=O)Nc2cc(OC)ccc2OC)S(=O)(=O)c2c(C)nn(C)c2C)cc1`, the growth inhibition was -7.47% in assay [1] and -15.8% in assay [2]. The viability increase in assay [3] was -4.82%. The viability in assay [4] was 95.6%; in assay [5] it was 81%. In addition, the inhibition in assay [6] was 1.36%. Also, in assay [7], the RAM network inhibition is 0.21%.
For `CCCCCCN=CC1=C(O)C(C(=O)OC)C(C)(C)CC1=O` (centres undefined), the growth inhibition in assay [1] was -10.1%; in assay [2] it was -3.98%. In addition, in assay [3], the viability increase was 1.15%. The viability in assay [4] was 95.1%; in assay [5], 95.3%. Besides, the inhibition in assay [6] is 0.93%. For the same compound, the RAM network inhibition in assay [7] was 0.11%.
`Cc1ccc2nc(NC(=O)C3CCN(S(=O)(=O)c4ccc5c(c4)oc(=O)n5C)CC3)sc2c1`: the growth inhibition in assay [1] was -5.8%; in assay [2] it was -24.5%. Further, in assay [3], the viability increase is 1.75%. Further, the viability in assay [4] is 82.2%; in assay [5], 88.9%. Also, the inhibition in assay [6] is 1.54%. The RAM network inhibition in assay [7] is 9.3%.
